The term IC50 denotes the concentration needed to halve the response being measured.

The subject of assay [1] is IOSE80 cells. The experiment in a line: MTT cell viability assay, normal ovarian epithelial cells IOSE80. It counts as cell-based. As to conditions: Homo sapiens, IOSE80, 48 h, read-out: IC50 (cell viability) IOSE80. Summed up: (§1)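 Culture: SKOV3 in RPMI-1640 with 10% FBS and penicillin-streptomycin at 37 °C, 5% CO2; OVCAR3 and IOSE80 in DMEM. Cells seeded at 1 × 10^4 per well, grown 24 h, then exposed to a range of test compound concentrations for 48 h. MTT (2 mg mL−1 stock) added, […]; formazan dissolved in DMSO; A490 read. IC50 calculated; SI = IC50 IOSE80/IC50 cancer line; three separate experiments.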
For orientation: Formazan colour is commonly taken as a measure of viable cells.

Assay [2] concerns SKOV3 cells. The experiment in a line: MTT cell viability assay, SKOV3. The assay is classed as cell-based, human. Put shortly: as §1
For assay [3], the system named is OVCAR3 cells. Briefly: MTT cell viability assay, OVCAR3. It counts as cell-based, human. Put shortly: as §1

In the case of `CC(=O)O[C@H]1C(=O)[C@@]2(C)[C@H]([C@H](OC(=O)c3ccccc3)[C@]3(O)C[C@H](OC(=O)[C@H](O)[C@@H](NC(=O)c4ccccc4)c4ccccc4)C(C)=C1C3(C)C)[C@]1(OC(C)=O)CO[C@@H]1C[C@@H]2O` [Paclitaxel], the IC50 in assay [1] amounted to 1700 ± 100 nM; in assay [2] (Homo sapiens, SK-OV-3, 48 h, read-out: IC50 (cell viability) SKOV3) it was 430 ± 30 nM; in assay [3] (Homo sapiens, OVCAR-3, 48 h, read-out: IC50 (cell viability) OVCAR3) it was 380 ± 40 nM. Besides, the “SI (selectivity index) SKOV3” value in assay [2] (IC50 IOSE80 cell line/IC50 SKOV3) worked out at 4.0. Also, the “SI (selectivity index) OVCAR3” value in assay [3] (IC50 IOSE80 cell line/IC50 OVCAR3) is given as 4.5.

Values taken from PMC9070660 (RSC Advances, 2019).
